The assay concerns the target Serine/threonine-protein kinase B-raf (Homo sapiens, UniProt P15056). Nature of the assay: Inhibition of human wild type B-Raf kinase assessed as change in ATP consumption by luciferase-luiferin-coupled chemiluminescent assay. In short, it runs like this:
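Wild-type B-Raf enzyme pre-incubated with compound 30 min at 30 °C, then ATP plus unactivated MEK1 substrate added and reacted 1 h at 30 °C. ADP-Glo reagent 40 min at 27 °C, then kinase detection reagent 30 min at 27 °C, luminescence read. IC50 fitted from inhibition rates; mean of two experiments.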

These results are taken from ChEMBL document CHEMBL2046277, “Design, synthesis and biological evaluation of β-carboline derivatives as novel inhibitors targeting B-Raf kinase” (Bioorg Med Chem Lett, 2012).

Sequence of Serine/threonine-protein kinase B-raf (P15056 whole entry): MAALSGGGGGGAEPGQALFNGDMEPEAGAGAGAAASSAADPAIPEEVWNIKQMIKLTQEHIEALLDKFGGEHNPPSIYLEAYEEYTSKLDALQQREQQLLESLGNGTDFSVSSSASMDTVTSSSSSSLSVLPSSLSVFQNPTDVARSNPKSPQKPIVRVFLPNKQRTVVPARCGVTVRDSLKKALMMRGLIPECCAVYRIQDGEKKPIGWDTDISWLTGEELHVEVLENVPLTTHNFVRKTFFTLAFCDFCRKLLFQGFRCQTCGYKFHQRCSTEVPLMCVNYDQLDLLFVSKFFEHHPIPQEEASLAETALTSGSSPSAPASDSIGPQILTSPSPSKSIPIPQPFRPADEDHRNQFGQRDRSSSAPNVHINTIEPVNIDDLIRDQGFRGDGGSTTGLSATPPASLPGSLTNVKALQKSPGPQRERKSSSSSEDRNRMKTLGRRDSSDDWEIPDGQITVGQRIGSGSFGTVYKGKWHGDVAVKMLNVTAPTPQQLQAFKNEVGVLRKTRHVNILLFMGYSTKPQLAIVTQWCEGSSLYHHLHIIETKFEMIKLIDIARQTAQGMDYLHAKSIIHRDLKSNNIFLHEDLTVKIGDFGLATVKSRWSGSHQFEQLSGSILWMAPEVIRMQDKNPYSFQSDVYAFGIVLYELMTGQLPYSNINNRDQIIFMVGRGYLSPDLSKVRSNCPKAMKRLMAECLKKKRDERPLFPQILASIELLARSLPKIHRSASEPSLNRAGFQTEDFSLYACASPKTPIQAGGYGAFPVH

What is called IC50 is the concentration that gives 50% inhibition. Consider `CCCNS(=O)(=O)c1ccc2[nH]c3c(C(N)=O)nccc3c2c1`, for which the IC50 amounted to 28.5 µM.

With `CCN(CC)CCCNS(=O)(=O)c1ccc2[nH]c3c(C(N)=O)nccc3c2c1`, the concentration for half-maximal inhibition (IC50) was found to be 2.81 µM.

Take `NC(=O)c1nccc2c1[nH]c1ccc(S(=O)(=O)NCCCO)cc12`: the IC50 came out at 20.5 µM.

As for `CC(O)CNS(=O)(=O)c1ccc2[nH]c3c(C(N)=O)nccc3c2c1` (stereo not drawn), the IC50 turned out to be 22 µM.

For `CN(C)CCCNS(=O)(=O)c1ccc2[nH]c3c(C(N)=O)nccc3c2c1`, the IC50 was 1.62 µM.

`COC(CNS(=O)(=O)c1ccc2[nH]c3c(C(N)=O)nccc3c2c1)OC`: the IC50 worked out at 91.5 µM.

Regarding `NC(=O)c1nccc2c1[nH]c1ccc(S(=O)(=O)NCC(O)CO)cc12` (stereo not drawn), the IC50 came out at 45.1 µM.

For the compound `NC(=O)c1nccc2c1[nH]c1ccc(S(=O)(=O)NCCO)cc12`, the concentration for half-maximal inhibition (IC50) stood at 23.7 µM.

As for `COCCCNS(=O)(=O)c1ccc2[nH]c3c(C(N)=O)nccc3c2c1`, the IC50 turned out to be 22.7 µM.

With `NC(=O)c1nccc2c1[nH]c1ccc(S(=O)(=O)NC3CC3)cc12`, the IC50 is 9.07 µM.

Take `NC(=O)c1nccc2c1[nH]c1ccc(S(=O)(=O)Nc3ccccc3)cc12`: the 50% inhibitory concentration (IC50) stood at 2.74 µM.

With `Cc1ccc(NS(=O)(=O)c2ccc3[nH]c4c(C(N)=O)nccc4c3c2)cc1`, the IC50 came out at 20.5 µM.

On to `NC(=O)c1nccc2c1[nH]c1ccc(S(=O)(=O)Nc3ccc(F)cc3)cc12`, for which the half-inhibitory concentration (IC50) amounted to 8.89 µM.

For the compound `NC(=O)c1nccc2c1[nH]c1ccc(S(=O)(=O)Nc3ccccn3)cc12`, the half-inhibitory concentration (IC50) was found to be 3.76 µM.

On to `NC(=O)c1nccc2c1[nH]c1ccc(S(=O)(=O)Nc3nccs3)cc12`, for which the half-inhibitory concentration (IC50) came out at 7.48 µM.

Take `NC(=O)c1nccc2c1[nH]c1ccc(S(N)(=O)=O)cc12`: the IC50 was found to be 2.12 µM.

With `NS(=O)(=O)c1ccc2[nH]c3cnccc3c2c1`, the IC50 was found to be 2.49 µM.

On to `CC(=O)NS(=O)(=O)c1ccc2[nH]c3cnccc3c2c1`, for which the IC50 was 59.1 µM.
